# From ChEMBL document CHEMBL1148220, “Antineoplastic agents. 529. Isolation and structure of nootkastatins 1 and 2 from the Alaskan yellow cedar Chamaecyparis nootkatensis” (2004)
# Activity calls are given as the source filed them. The calls are words filed in the database; no cut-off is given here.
# Tests used:
# Escherichia coli [1] = experiment: Antimicrobial activity against Escherichia coli ATCC 25922 at 64 ug/mL after 24 hrs by broth microdilution assay; format: functional, organism-based
# KM-20L2 = experiment: Cytotoxicity against human KM20L2 cells after 48 hrs by SRB assay; format: functional; conditions: KM-20L2, 48 h
# MCF7 = experiment: Cytotoxicity against human MCF7 cells after 48 hrs by SRB assay; format: functional; conditions: MCF7, 48 h
# DU-145 = experiment: Cytotoxicity against human DU145 cells after 48 hrs by SRB assay; format: functional; conditions: DU-145, 48 h
# Enterobacter cloacae [2] = experiment: Antimicrobial activity against Enterobacter cloacae ATCC 13047 at 64 ug/mL after 24 hrs by broth microdilution assay; format: functional, organism-based
# Cryptococcus neoformans [3] = experiment: Antimicrobial activity against Cryptococcus neoformans ATCC 90122 after 24 hrs by broth microdilution assay; format: functional; conditions: ATCC 90112, 24 h, in the assay text read “ATCC 90112” for “ATCC 90122”
# Method in brief: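 Yeasts were tested by NCCLS broth microdilution. Compounds were dissolved in a small volume of sterile DMSO and diluted in the appropriate medium immediately before testing. MIC was the lowest concentration inhibiting all visible growth (optically clear). Assays were repeated on separate days.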
# SF-268 = experiment: Cytotoxicity against human SF268 cells after 48 hrs by SRB assay; format: functional; conditions: SF-268, 48 h
# BXPC-3 = experiment: Cytotoxicity against human BxPC3 cells after 48 hrs by SRB assay; format: functional; conditions: BXPC-3, 48 h
# Streptococcus pneumoniae [4] = experiment: Antimicrobial activity against Streptococcus pneumoniae ATCC 6303 after 24 hrs by broth microdilution assay; format: functional; conditions: ATCC 6303, 24 h
# Method in brief: (§1)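 Bacterial MICs were determined by NCCLS broth microdilution. Compounds were dissolved in a small volume of sterile DMSO and diluted in the appropriate medium just before testing. MIC was the lowest concentration giving no visible growth (optically clear). Assays were repeated on separate days.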
# Candida albicans [5] = experiment: Antimicrobial activity against Candida albicans ATCC 90028 at 64 ug/mL after 48 hrs by broth microdilution assay; format: functional, organism-based
# Neisseria gonorrhoeae [6] = experiment: Antimicrobial activity against Neisseria gonorrhoeae ATCC 49226 at 64 ug/mL after 24 hrs by broth microdilution assay; format: functional; conditions: ATCC 49226, 24 h
# Enterococcus faecalis [7] = experiment: Antimicrobial activity against Enterococcus faecalis ATCC 29212 after 24 hrs by broth microdilution assay; format: functional; conditions: ATCC 29212, 24 h; method in brief: as §1
# Micrococcus luteus [8] = experiment: Antimicrobial activity against Micrococcus luteus Presque Isle 456 after 24 hrs by broth microdilution assay; format: functional; method in brief: as §1
# Staphylococcus aureus [9] = experiment: Antimicrobial activity against Staphylococcus aureus ATCC 29213 after 24 hrs by broth microdilution assay; format: functional; conditions: ATCC 29213, 24 h; method in brief: as §1
# P388 = experiment: Cytotoxicity against mouse P388 cells; format: functional; conditions: read-out: ED50 (the source's name)
# [10] = tested on: Stenotrophomonas maltophilia; experiment: Antimicrobial activity against Stenotrophomonas maltophilia ATCC 13637 at 64 ug/mL after 24 hrs by broth microdilution assay; format: functional, organism-based
# NCI-H460 = experiment: Cytotoxicity against human NCI-H460 cells after 48 hrs by SRB assay; format: functional; conditions: NCI-H460, 48 h
# Candida albicans [11] = experiment: Antimicrobial activity against Candida albicans ATCC 90028 after 48 hrs by broth microdilution assay in presence of 25% human serum; format: functional; conditions: ATCC 90028, 48 h
# Method in brief: (§2)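 For yeasts, NCCLS broth microdilution was run in medium supplemented with 25% heat-inactivated, filter-sterilized normal human serum. Compounds were reconstituted in sterile DMSO and diluted in medium just before the assay. MIC was the lowest concentration giving optically clear wells.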
# Streptococcus pneumoniae [12] = experiment: Antimicrobial activity against Streptococcus pneumoniae ATCC 6303 after 24 hrs by broth microdilution assay in presence of 25% human serum; format: functional; conditions: ATCC 6303, 24 h
# Method in brief: (§3)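 Bacteria were tested by NCCLS broth microdilution in medium containing 25% heat-inactivated, filter-sterilized normal human serum. Compounds were dissolved in sterile DMSO and diluted in medium immediately before use. MIC was the lowest concentration with no visible growth (optically clear). Assays were repeated on separate days.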
# Enterococcus faecium [13] = experiment: Antimicrobial activity against vancomycin-resistant Enterococcus faecium after 24 hrs by broth microdilution assay in presence of 25% human serum; format: functional
# Method in brief: as §3, with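 “Bacterial” for “Bacteria were tested by”, “microdilution run” for “microdilution”, “with” for “containing”, “taken up” for “dissolved”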
# Cryptococcus neoformans [14] = experiment: Antimicrobial activity against fluconazole-resistant Cryptococcus neoformans after 48 hrs by broth microdilution assay; format: functional
# Method in brief: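 Yeast broth microdilution following NCCLS. Compounds were dissolved in sterile DMSO and diluted in medium immediately before testing. MIC was the lowest concentration leaving the well optically clear, with no visible growth.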
# Streptococcus pyogenes [15] = experiment: Antimicrobial activity against penicillin-resistant Streptococcus pyogenes after 24 hrs by broth microdilution assay in presence of 25% human serum; format: functional
# Method in brief: as §3, with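 “Bacterial” for “Bacteria were tested by”, “microdilution run” for “microdilution”, “with” for “containing”, “taken up” for “dissolved”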
# Enterococcus faecalis [16] = experiment: Antimicrobial activity against Enterococcus faecalis ATCC 29212 after 24 hrs by broth microdilution assay in presence of 25% human serum; format: functional; conditions: ATCC 29212, 24 h; method in brief: as §3
# [17] = tested on: Staphylococcus epidermidis; experiment: Antimicrobial activity against Staphylococcus epidermidis ATCC 49461 after 24 hrs by broth microdilution assay; format: functional; conditions: ATCC 49461, 24 h; method in brief: as §1
# Nakaseomyces glabratus [18] = experiment: Antimicrobial activity against Candida glabrata at 64 ug/mL after 48 hrs by broth microdilution assay; format: functional, organism-based
# Streptococcus pyogenes [19] = experiment: Antimicrobial activity against penicillin-resistant Streptococcus pyogenes after 24 hrs by broth microdilution assay; format: functional
# Method in brief: (§4)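 NCCLS broth microdilution for bacteria. Compounds were dissolved in a small volume of sterile DMSO and diluted in medium just before testing. MIC was the lowest concentration giving no visible growth (optically clear). Assays were repeated on separate days.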
# Rhodococcus sp. [20] = experiment: Antimicrobial activity against Rhodococcus sp. after 24 hrs by broth microdilution assay; format: functional; conditions: Rhodococcus sp. (in: high G+C Gram-positive bacteria); method in brief: as §1
# Staphylococcus aureus [21] = experiment: Antimicrobial activity against methicillin-resistant Staphylococcus aureus after 24 hrs by broth microdilution assay in presence of 25% human serum; format: functional
# Method in brief: as §3, with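 “Bacterial” for “Bacteria were tested by”, “microdilution run” for “microdilution”, “with” for “containing”, “taken up” for “dissolved”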
# Rhodococcus sp. [22] = experiment: Antimicrobial activity against Rhodococcus sp. after 24 hrs by broth microdilution assay in presence of 25% human serum; format: functional; conditions: Rhodococcus sp. (in: high G+C Gram-positive bacteria); method in brief: as §3
# Cryptococcus neoformans [23] = experiment: Antimicrobial activity against fluconazole-resistant Cryptococcus neoformans after 48 hrs by broth microdilution assay in presence of 25% human serum; format: functional
# Nakaseomyces glabratus [24] = experiment: Antimicrobial activity against Candida glabrata after 48 hrs by broth microdilution assay in presence of 25% human serum; format: functional; method in brief: as §2
# Escherichia coli [25] = experiment: Antimicrobial activity against Escherichia coli ATCC 25922 after 24 hrs by broth microdilution assay in presence of 25% human serum; format: functional; conditions: ATCC 25922, 24 h; method in brief: as §3
# Streptococcus pneumoniae [26] = experiment: Antimicrobial activity against penicillin-resistant Streptococcus pneumoniae after 24 hrs by broth microdilution assay; format: functional; method in brief: as §4
# Enterococcus faecium [27] = experiment: Antimicrobial activity against vancomycin-resistant Enterococcus faecium after 24 hrs by broth microdilution assay; format: functional; method in brief: as §4
# Streptococcus pneumoniae [28] = experiment: Antimicrobial activity against penicillin-resistant Streptococcus pneumoniae after 24 hrs by broth microdilution assay in presence of 25% human serum; format: functional
# Method in brief: as §3, with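 “Bacterial” for “Bacteria were tested by”, “microdilution run” for “microdilution”, “with” for “containing”, “taken up” for “dissolved”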
# Cryptococcus neoformans [29] = experiment: Antimicrobial activity against Cryptococcus neoformans ATCC 90122 after 24 hrs by broth microdilution assay in presence of 25% human serum; format: functional; conditions: ATCC 90112, 24 h, in the assay text read “ATCC 90112” for “ATCC 90122”; method in brief: as §2
# [30] = tested on: Staphylococcus epidermidis; experiment: Antimicrobial activity against Staphylococcus epidermidis ATCC 49461 after 24 hrs by broth microdilution assay in presence of 25% human serum; format: functional; conditions: ATCC 49461, 24 h; method in brief: as §3
# [31] = tested on: Stenotrophomonas maltophilia; experiment: Antimicrobial activity against Stenotrophomonas maltophilia ATCC 13637 after 24 hrs by broth microdilution assay in presence of 25% human serum; format: functional; conditions: ATCC 13637, 24 h; method in brief: as §3
# Staphylococcus aureus [32] = experiment: Antimicrobial activity against Staphylococcus aureus ATCC 29213 after 24 hrs by broth microdilution assay in presence of 25% human serum; format: functional; conditions: ATCC 29213, 24 h; method in brief: as §3
# Micrococcus luteus [33] = experiment: Antimicrobial activity against Micrococcus luteus Presque Isle 456 after 24 hrs by broth microdilution assay in presence of 25% human serum; format: functional; method in brief: as §3
# Neisseria gonorrhoeae [34] = experiment: Antimicrobial activity against Neisseria gonorrhoeae ATCC 49226 after 24 hrs by broth microdilution assay in presence of 25% human serum; format: functional; conditions: ATCC 49226, 24 h; method in brief: as §3
# Staphylococcus aureus [35] = experiment: Antimicrobial activity against methicillin-resistant Staphylococcus aureus after 24 hrs by broth microdilution assay; format: functional; method in brief: as §4
# Enterobacter cloacae [36] = experiment: Antimicrobial activity against Enterobacter cloacae ATCC 13047 after 24 hrs by broth microdilution assay in presence of 25% human serum; format: functional; conditions: ATCC 13047, 24 h; method in brief: as §3
compound,measurement,setting,value
CC(C)c1c(O)ccc2c1C=C[C@H]1C(C)(C)CCC[C@]21C,Activity,Escherichia coli [1],inactive
same,GI50,KM-20L2,> 10 µg/mL
same,GI50,MCF7,> 10 µg/mL
same,GI50,DU-145,> 10 µg/mL
same,Activity,Enterobacter cloacae [2],inactive
same,MIC,Cryptococcus neoformans [3],16 µg/mL
same,GI50,SF-268,> 10 µg/mL
same,GI50,BXPC-3,> 10 µg/mL
same,MIC,Streptococcus pneumoniae [4],32 µg/mL
same,Activity,Candida albicans [5],inactive
same,MIC,Neisseria gonorrhoeae [6],8 µg/mL
same,MIC,Enterococcus faecalis [7],16 µg/mL
same,MIC,Micrococcus luteus [8],4 µg/mL
same,MIC,Staphylococcus aureus [9],16 µg/mL
same,EC50,P388,3.7 µg/mL
same,Activity,[10],inactive
same,GI50,NCI-H460,> 10 µg/mL
CO[C@@H]1C[C@H]2C(C)(C)CCC[C@]2(C)c2ccc(O)c(C(C)C)c21,MIC,Candida albicans [11],> 64 µg/mL
same,MIC,Streptococcus pneumoniae [12],> 64 µg/mL
same,Activity,Escherichia coli [1],inactive
same,GI50,KM-20L2,1.6 µg/mL
same,GI50,MCF7,1.5 µg/mL
same,MIC,Enterococcus faecium [13],> 64 µg/mL
same,MFC,Cryptococcus neoformans [14],4 µg/mL
same,MIC,Cryptococcus neoformans [14],4 µg/mL
same,GI50,DU-145,1.7 µg/mL
same,MIC,Streptococcus pyogenes [15],> 64 µg/mL
same,MIC,Enterococcus faecalis [16],> 64 µg/mL
same,Activity,Enterobacter cloacae [2],inactive
same,MBC,[17],16 µg/mL
same,MIC,[17],2 µg/mL
same,MIC,Cryptococcus neoformans [3],8 µg/mL
same,GI50,SF-268,1.9 µg/mL
same,Activity,Nakaseomyces glabratus [18],inactive
same,MBC,Streptococcus pyogenes [19],32 µg/mL
same,MIC,Streptococcus pyogenes [19],16 µg/mL
same,MBC,Rhodococcus sp. [20],8 µg/mL
same,MIC,Rhodococcus sp. [20],2 µg/mL
same,GI50,BXPC-3,1.5 µg/mL
same,MIC,Staphylococcus aureus [21],> 64 µg/mL
same,MIC,Rhodococcus sp. [22],> 64 µg/mL
same,MIC,Cryptococcus neoformans [23],> 64 µg/mL
same,MIC,Nakaseomyces glabratus [24],> 64 µg/mL
same,MIC,Escherichia coli [25],> 64 µg/mL
same,MBC,Streptococcus pneumoniae [26],16 µg/mL
same,MIC,Streptococcus pneumoniae [26],16 µg/mL
same,MIC,Streptococcus pneumoniae [4],8 µg/mL
same,Activity,Candida albicans [5],inactive
same,MBC,Enterococcus faecium [27],4 µg/mL
same,MIC,Enterococcus faecium [27],4 µg/mL
same,MIC,Neisseria gonorrhoeae [6],4 µg/mL
same,MIC,Streptococcus pneumoniae [28],> 64 µg/mL
same,MIC,Cryptococcus neoformans [29],> 64 µg/mL
same,MIC,[30],> 64 µg/mL
same,MIC,Enterococcus faecalis [7],4 µg/mL
same,MIC,Micrococcus luteus [8],2 µg/mL
same,MIC,[31],> 64 µg/mL
same,MIC,Staphylococcus aureus [32],> 64 µg/mL
same,MIC,Micrococcus luteus [33],> 64 µg/mL
same,MIC,Staphylococcus aureus [9],4 µg/mL
same,EC50,P388,> 10 µg/mL
same,Activity,[10],inactive
same,GI50,NCI-H460,1.8 µg/mL
same,MIC,Neisseria gonorrhoeae [34],> 64 µg/mL
same,MBC,Staphylococcus aureus [35],8 µg/mL
same,MIC,Staphylococcus aureus [35],4 µg/mL
same,MIC,Enterobacter cloacae [36],> 64 µg/mL
